bCat nuc transl: modulators of beta-catenin nuclear translocation | HeLa beta-catenin nuclear translocation, immunofluorescence imaging | nuclear translocation activity, % at 5 µM | 0.3% of 190,000 active;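 active = nuclear translocation activity above 50% at 5 µM, with a well cell count of 50 or more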;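 note: per-cell ratio of nuclear to cytoplasmic median beta-catenin stain intensity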
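System: HeLa cells, endogenous beta-catenin; compound dosing: 5 µM primary single dose, 0.1% DMSO, 0.02–20 µM confirmation series; incubation: 24 h compound exposure at 37°C, 5% CO2; signal: beta-catenin immunofluorescence imaging with DAPI; evaluation: % activation, nuclear-to-cytoplasmic median beta-catenin signal ratio per cell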
Yeast growth inh: chemicals that inhibit yeast BB579 growth in restrictive medium (lifespan-shortening candidates); inhibition, % at 10 µM; S. cerevisiae BB579 growth, OD615, 48 h; AID 804; 0.51% of 140,000 active;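 active = inhibition above a set limit, 3 SD over the mean compound inhibition, cut at about 44% in these data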
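Test system: S. cerevisiae DeaD strain BB579 yeast; Medium: restrictive CSMM-D medium; Compound: one dose, 10 µM compound with 0.25% DMSO; Incubation: 4 h cell preincubation, 48 h compound exposure, 30 °C humidified; Signal: OD at 615 nm; Benchmarks: amphotericin B at 10 µg/mL as positive control.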
Yeast life ext: yeast lifespan extension | S. cerevisiae growth with nicotinamide, OD615; deaD strain in restrictive glucose medium | inhibition of the nicotinamide effect, % at 10 µM | 0.68% of 130,000 active;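 active = inhibition above a set limit, placed 3 SD over the median of all compounds, cut at about 26% in these data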
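assay system = DeaD-strain S. cerevisiae | buffer or medium = restrictive glucose medium | reagent = 1.5 mM nicotinamide | compound = 10 µM single point, 0.25% DMSO | incubation = 48 h compound exposure at 30 °C, humidified | signal = OD615 measurement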
Efa HMGR inh: inhibitors of class II HMG-CoA reductase from Enterococcus faecalis | purified E. faecalis HMGR, NADPH absorbance 340 nm kinetic | inhibition, % at 10 µM | 0.41% of 190,000 active | AID 1066;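 active = inhibition above a set limit, the median over all tested compounds plus 3 SD, cut at about 9.5% in these data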;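 note: enzyme runs in reverse so mevalonate oxidation gives rising NADPH absorbance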
RAM network inh: inhibitors of the yeast RAM network | S. cerevisiae dse1pr::URA3 reporter, 5-FOA growth OD615, 2 d; analog-sensitive cbk1-as2 kinase mutant strain | inhibition, % at 50 µM | 1.8% of 190,000 active;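 active = inhibition above a set limit, 3 SD over mean compound inhibition, cut at about 8.4% in these data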;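 note: inhibition rescues growth on 5-FOA so higher OD means more RAM inhibition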
MT stabilize HCS: microtubule stabilization, imaging screen; HeLa tubulin immunostaining HCS, 24 h; share of cells brighter than vehicle mean+2SD; % tubulin-high responders, % at 10 µM; 0.83% of 200,000 active;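 active = plate Z-score above 3 for both tubulin-high and condensed-nucleus cell shares, with cell loss under 80%, at 10 µM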;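 note: anti alpha tubulin signal scored within the nucleus-defined area of each cell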
Hits are given with their value; n = inactive; x = not tested or not shown. Shown are actives, neighbours in structure and some others; about 3.5% of the full set was active somewhere.

SMILES | bCat nuc transl | Yeast growth inh | Yeast life ext | Efa HMGR inh | RAM network inh | MT stabilize HCS
CCN(CC)c1ccc(C(=O)n2cnc3ccccc32)cc1 | n | n | n | n | n | 22.2
Cc1ccc(S(=O)(=O)NN2C(=O)c3ccccc3NC2c2ccccc2)cc1 (stereo not drawn) | n | x | x | n | n | n
CCOc1ccccc1NC(=O)Cn1nnc(C(=O)Nc2ccc(C)cc2)c1N | n | n | n | n | n | n
Cn1cc(Br)c(NS(=O)(=O)c2ccc(Cl)s2)n1 | n | x | x | x | x | x
O=C(NN1C(=O)c2ccccc2C1=O)C1C2CCCCC21 (stereo not drawn) | n | n | 41 | n | n | n
O=C(Cn1cnc2ccccc21)N1CCN(S(=O)(=O)c2ccccc2)CC1 | n | x | x | n | n | n
O=C(CSc1nc(Cc2ccccc2)nc2ccccc12)c1ccc2c(c1)OCCO2 | n | n | n | n | n | n
C(=C\c1ccco1)/c1nc2ccccc2[nH]1 | n | x | x | n | n | n
CCN(CC)C(=S)SCC(=O)Nc1ncc2c(n1)CC(C)(C)CC2=O | n | x | x | x | x | x
Cc1cccc(OC(=O)c2ccc3nccnc3c2)c1 | n | n | n | n | n | n
O=C(CCCC(=O)N(CC(=O)NC1CCCCC1)Cc1ccc2c(c1)OCO2)Nc1ccccn1 | n | n | 28 | n | n | n
Cc1cc(C)cc(N(CCC(=O)O)S(=O)(=O)c2ccc3ccccc3c2)c1 | x | n | 33 | n | n | n
CN1CC=C2C(C#N)=C(N)C(C#N)(C#N)[C@H](c3cccc(Cl)c3)C2C1 (stereo partly drawn) | n | n | n | n | n | n
CCOC(=O)/C(C#N)=C/C1=C(N2CCOCC2)CC(C)(C)OC1 | n | x | x | x | x | x
c1cc2c(cc1C1CCCCC1)c1c3n2CCCNC3CCC1 (stereo not drawn) | n | 68 | x | n | n | n
O=[N+]([O-])c1ccc(N=Nc2ccc(O)cc2O)cc1 | x | 83 | n | n | n | 22
CCCCn1c(/N=C/c2ccccc2NS(=O)(=O)c2ccc(C)cc2)nc2ccccc21 | n | n | 68 | n | n | n
Cc1ccc(Cn2ccc(NC(=O)CCSc3nc(-c4ccco4)cc(C(F)(F)F)n3)n2)cc1 | n | n | n | n | n | 36
CCOC(=O)c1c(NC(=O)c2ccccc2)sc2c1CCc1ccccc1-2 | n | n | n | n | n | n
COc1ccc(S(=O)(=O)N2CCN(c3cccc(C)c3C)CC2)cc1 | x | n | n | n | 8.4 | n
CC1=C(C(=O)OCc2ccc(C)cc2)C(c2ccc(O)c([N+](=O)[O-])c2)NC(=O)N1 (stereo not drawn) | n | x | x | n | n | n
Cc1cccc(/C=C/C(=O)c2cc(Br)ccc(=O)c2O)c1 | n | 95 | n | n | n | n
CCn1ncc(Br)c1C(=O)Nc1cc(C(=O)OC)ccc1C(=O)OC | n | n | n | n | 8.5 | n
CCS(=O)(=O)N1CCC(c2nc(-c3ccc(C)cc3)no2)CC1 | n | n | 59.9 | n | n | n
O=[N+]([O-])c1ccc(-c2csc(N3CCc4ccccc4C3)n2)cc1 | n | n | n | n | n | n
SMILES | bCat nuc transl | Yeast growth inh | Yeast life ext | Efa HMGR inh | RAM network inh | MT stabilize HCS
O=C(CC1SCCNC1=O)Nc1ccc(F)c(Cl)c1 (stereo not drawn) | n | x | x | 15.7 | n | n
N#CC(C#N)=Cc1cccn1-c1ccc(S(N)(=O)=O)cc1 | n | x | x | n | n | n
COc1ccccc1-n1cnc2cc(NCc3ccccn3)ccc21 | x | n | n | n | n | 30
CCn1c(=O)c(=O)[nH]c2cc(C(=O)N3CCN(Cc4ccc5c(c4)OCO5)CC3)ccc21 | n | x | x | n | n | n
C=CCn1c(=O)c(C(=O)NCCNCC)c(O)c2ccccc21 | n | n | 31 | n | n | n
Cc1cccc(-c2noc(CN(C)S(=O)(=O)c3cc(Cl)ccc3Cl)n2)c1 | x | n | n | n | 8.6 | n
CCOC(=O)c1csc(N)c1-c1ccc([N+](=O)[O-])cc1 | n | x | x | x | x | x

Screening data (PubChem BioAssay)
